Reference: ChEMBL document CHEMBL6127097, “Structure-Guided Discovery of cis-Hexahydro-pyrido-oxazinones as Reversible, Drug-like Monoacylglycerol Lipase Inhibitors” (J Med Chem, 2024)
Converted amounts (≈) assume the structure as drawn.

What was measured:
[1] = target: T1, Monoglyceride lipase (Homo sapiens, UniProt Q99685); test: Inhibition of human MAGL using native substrate by Rapidfire MS assay
T1 sequence (Q99685 whole entry): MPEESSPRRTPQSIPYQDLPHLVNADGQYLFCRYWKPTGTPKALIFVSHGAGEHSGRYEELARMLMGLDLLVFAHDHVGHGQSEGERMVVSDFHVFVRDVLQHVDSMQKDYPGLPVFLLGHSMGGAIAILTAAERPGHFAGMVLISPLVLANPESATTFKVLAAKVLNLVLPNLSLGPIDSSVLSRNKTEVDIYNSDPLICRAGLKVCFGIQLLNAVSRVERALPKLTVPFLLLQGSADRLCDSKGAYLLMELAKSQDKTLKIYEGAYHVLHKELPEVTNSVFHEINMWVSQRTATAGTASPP

[2] = Octanol-water partition coefficient, logD of the compound at pH 7.4 incubated for 1.5 hrs by shake flask based LC-UV/MS analysis; format: physicochemical; conditions: pH 7.4
How it was run: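 CAMDIS shake-flask variant. 10 mM DMSO stock is diluted into 25 mM phosphate pH 7.4 over a 1-octanol-impregnated PVDF membrane and shaken 1.5 h at 21 °C, at two octanol/buffer ratios, in triplicate. Remaining aqueous concentration is read by LC/MS; logD comes from the difference with and without octanol.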

[3] = Aqueous solubility of compound in phosphate buffer at pH 6.5 by HPLC or MS/MS analysis; format: physicochemical; conditions: phosphate buffer, read-out: solubility
How it was run: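 Lyophilization solubility assay (LYSA) starting from a 10 mM DMSO stock. DMSO was removed by centrifugal vacuum evaporation, then 0.05 M phosphate buffer pH 6.5 was added and samples sonicated. Filtrates were analysed by MS/MS and/or HPLC against a 4- to 7-point calibration curve.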

[4] = Cmax in C57BL/6 mouse at 5.1 mg/kg, po measured upto 7 hrs by LC-MS/MS analysis; conditions: in vivo
[5] = Unbound brain to plasma partition coefficient of compound in C57BL/6 mouse at 24 mg/kg, ip measured upto 7 hrs by LC-MS/MS analysis; conditions: read-out: K(p,uu,brain)
[6] = AUClast in C57BL/6 mouse at 24 mg/kg, ip measured upto 7 hrs by LC-MS/MS analysis; conditions: in vivo
[7] = Clearance in C57BL/6 mouse at 1.3 mg/kg, iv measured upto 7 hrs by LC-MS/MS analysis; conditions: in vivo
[8] = Tmax in C57BL/6 mouse at 24 mg/kg, ip measured upto 7 hrs by LC-MS/MS analysis; conditions: in vivo
[9] = Cmax in C57BL/6 mouse at 24 mg/kg, ip measured upto 7 hrs by LC-MS/MS analysis; conditions: in vivo
[10] = AUClast in C57BL/6 mouse at 5.1 mg/kg, po measured upto 7 hrs by LC-MS/MS analysis; conditions: in vivo
[11] = Ratio of drug concentration in C57BL/6 mouse CSF to plasma at 24 mg/kg, ip measured upto 7 hrs by LC-MS/MS analysis
[12] = Half-life in C57BL/6 mouse at 24 mg/kg, ip measured upto 7 hrs by LC-MS/MS analysis; conditions: in vivo
[13] = Oral bioavailability in C57BL/6 mouse at 5.1 mg/kg measured upto 7 hrs by LC-MS/MS analysis; conditions: in vivo
[14] = Tmax in C57BL/6 mouse at 5.1 mg/kg, po measured upto 7 hrs by LC-MS/MS analysis; conditions: in vivo
[15] = Volume of distribution at steady state in C57BL/6 mouse at 1.3 mg/kg, iv measured upto 7 hrs by LC-MS/MS analysis; conditions: in vivo, read-out: Vdss
[16] = Ratio of drug concentration in C57BL/6 mouse brain to plasma at 24 mg/kg, ip measured upto 7 hrs by LC-MS/MS analysis
[17] = Half-life in C57BL/6 mouse at 1.3 mg/kg, iv measured upto 7 hrs by LC-MS/MS analysis; conditions: in vivo
[18] = Plasma protein binding in human assessed as fraction unbound by equilibrium dialysis based LC-MS/MS method; format: ADME, cell-free
How it was run: (§1)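 Equilibrium dialysis across a 12–14 kDa cutoff membrane in a Teflon 96-well device. Pooled frozen plasma is adjusted to pH 7.4 and spiked at 1000 nM initial total, against Soerensen buffer pH 7.4. Incubation is 5 h at 37 °C, 5% CO2, with diazepam control in each well. %fu = 100 × buffer/matrix concentration after dialysis; recovery accepted at 80–120%.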

[19] = Free fraction in human plasma incubated for 5 hrs by equilibrium dialysis based LC-MS/MS analysis; format: ADME, cell-free
How it was run: as §1

SMILES: O=C1COc2ccc(C(=O)N3CCC(Cc4ccc(F)cc4)CC3)cc2N1
- IC50 ([1]; read-out: IC50): 0.062 µM
- IC50 ([1]; read-out: pIC50 (converted)): 0.0575 µM
- logD at 1.5 h [2]: 3.3
- solubility [3]: 0.8 µg/mL (≈ 2.17 µM)

SMILES: O=C1CSc2ccc(C(=O)N3CCC(Cc4ccc(C(F)(F)F)cc4)CC3)cc2N1
- IC50 ([1]; read-out: IC50): 2.5 µM
- IC50 ([1]; read-out: pIC50 (converted)): 2.4 µM
- logD at 1.5 h [2]: 3.7
- solubility [3]: 6.9 µg/mL (≈ 15.9 µM)

SMILES: O=C1CO[C@H]2CCN(C(=O)N3CCC(Cc4ccc(C(F)(F)F)cc4)CC3)C[C@@H]2N1 (racemic)
- IC50 ([1]; read-out: IC50): 0.37 µM
- IC50 ([1]; read-out: pIC50 (converted)): 0.347 µM
- logD at 1.5 h [2]: 3.2
- solubility [3]: 78 µg/mL (≈ 183 µM)

SMILES: O=C1COc2ccc(C(=O)N3CCC(C(c4ccc(F)cc4)c4ccc(F)cc4)CC3)cc2N1
- IC50 ([1]; read-out: IC50): 0.001 µM
- logD at 1.5 h [2]: 3.8
- solubility [3]: < 0.1 µg/mL

SMILES: O=C1COc2ccc(C(=O)N3CCC(c4c[nH]c5ccccc45)CC3)cc2N1
- IC50 ([1]; read-out: IC50): 0.037 µM
- logD at 1.5 h [2]: 2.9
- solubility [3]: 37 µg/mL (≈ 98.6 µM)

SMILES: O=C1CO[C@@H]2CCN(C(=O)N3CCC(Cc4ccc(C(F)(F)F)cc4)CC3)C[C@@H]2N1
- IC50 ([1]; read-out: IC50): 2.2 µM
- logD at 1.5 h [2]: 3.3
- solubility [3]: 114 µg/mL (≈ 268 µM)

SMILES: O=C1COc2ccc(C(=O)N3CCC(Cc4cccc(C(F)(F)F)c4)CC3)cc2N1
- IC50 ([1]; read-out: IC50): 0.046 µM
- IC50 ([1]; read-out: pIC50 (converted)): 0.0447 µM
- logD at 1.5 h [2]: 3.9
- solubility [3]: 15 µg/mL (≈ 35.8 µM)

SMILES: O=C1COc2ccc(C(=O)N3CCC(c4c[nH]c5cc(Cl)ccc45)CC3)cc2N1
- IC50 ([1]; read-out: IC50): 0.021 µM
- logD at 1.5 h [2]: 3.8
- solubility [3]: 0.3 µg/mL (≈ 0.732 µM)

SMILES: O=C1COc2ccc(C(=O)N3CCC(c4c[nH]c5ccc(Cl)cc45)CC3)cc2N1
- IC50 ([1]; read-out: IC50): 0.003 µM
- logD at 1.5 h [2]: 3.6
- solubility [3]: 2 µg/mL (≈ 4.88 µM)

SMILES: O=C1COc2ccc(C(=O)N3CCC(Cc4cccc(F)c4)CC3)cc2N1
- IC50 ([1]; read-out: IC50): 0.051 µM
- IC50 ([1]; read-out: pIC50 (converted)): 0.049 µM
- logD at 1.5 h [2]: 3.6
- solubility [3]: 36 µg/mL (≈ 97.7 µM)

SMILES: O=C1COc2ccc(C(=O)N3CCC(Cc4ccccc4)CC3)cc2N1
- IC50 ([1]; read-out: IC50): 0.075 µM
- logD at 1.5 h [2]: 3.2
- solubility [3]: 1.1 µg/mL (≈ 3.14 µM)

SMILES: O=C1CO[C@H]2CCN(C(=O)N3CCC(Cc4ccc(C(F)(F)F)cc4)CC3)C[C@H]2N1 (racemic)
- Cmax [4]: 896 ng/mL
- Kp uu at 7 h [5]: 0.35
- AUC(0-t) at 7 h [6]: 62100 ng·h/mL
- clearance [7]: 23 mL/min/kg
- Tmax [8]: 1.5 h
- Cmax [9]: 12200 ng/mL
- AUC(0-t) at 7 h [10]: 4560 ng·h/mL
- Kp at 7 h [11]: 0.016
- half-life [12]: 2.9 h
- bioavailability [13]: 127%
- IC50 ([1]; read-out: IC50): 0.065 µM
- Tmax [14]: 2.7 h
- logD at 1.5 h [2]: 3.2
- Vd [15]: 3 L/kg
- solubility [3]: 225 µg/mL (≈ 529 µM)
- Kp at 7 h [16]: 1.7
- half-life [17]: 1.5 h

SMILES: O=C1C[C@H]2CCN(C(=O)N3CCC(Cc4ccc(C(F)(F)F)cc4)CC3)C[C@H]2N1
- IC50 ([1]; read-out: IC50): 0.569 µM
- logD at 1.5 h [2]: 3.2
- solubility [3]: 377 µg/mL (≈ 921 µM)

SMILES: O=C1COc2ccc(C(=O)N3CCC(Cc4ccc(C(F)(F)F)cc4)CC3)cc2N1
- fraction unbound [18]: 0.005
- IC50 ([1]; read-out: IC50): 0.032 µM
- IC50 ([1]; read-out: pIC50 (converted)): 0.0288 µM
- fraction unbound at 5 h [19]: 0.005
- logD at 1.5 h [2]: 3.8
- solubility [3]: 4.1 µg/mL (≈ 9.8 µM)

SMILES: O=C(c1ccc2cn[nH]c2c1)N1CCC(Cc2ccc(C(F)(F)F)cc2)CC1
- IC50 ([1]; read-out: IC50): 0.965 µM
- IC50 ([1]; read-out: pIC50 (converted)): 0.912 µM
- logD at 1.5 h [2]: 3.8
- solubility [3]: 2.9 µg/mL (≈ 7.49 µM)

SMILES: O=C1COc2ccc(C(=O)N3CCC(C(c4ccccc4)c4ccccc4)CC3)cc2N1
- IC50 ([1]; read-out: IC50): 0.001 µM
- IC50 ([1]; read-out: pIC50 (converted)): 0.000437 µM
- logD at 1.5 h [2]: 3.8
- solubility [3]: < 0.1 µg/mL
